GPR7 antag = antagonists of human GPR7 (neuropeptides B/W receptor 1) | AID 1861 | 290,000 tested, 1.1% active | GPR7-expressing cells, fluorescence antagonist assay | inhibition, % at 4.4 µM | P48145; in the data active means inhibition above about 16%, passing the limit was not always enough;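 further: cells stimulated with the agonist NPW; 0% = agonist with vehicle and 100% = vehicle without agonist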
TAAR1 antagonist = antagonists of human TAAR1. 360,000 tested, 1.5% active. inhibition, % at 3 µM. Q96RJ0. CHO RD-HGA16 TAAR1, Fluo-8 calcium fluorescence, antagonist;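 active means inhibition above a per-plate cutoff, the mean inhibition of test compounds on that plate plus 3 SD, cut at about 49% in these data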;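 further: 0% = DMSO plus EC80 beta-PEA response and 100% = DMSO alone without agonist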
Target sequence (Q96RJ0 whole entry, looked up): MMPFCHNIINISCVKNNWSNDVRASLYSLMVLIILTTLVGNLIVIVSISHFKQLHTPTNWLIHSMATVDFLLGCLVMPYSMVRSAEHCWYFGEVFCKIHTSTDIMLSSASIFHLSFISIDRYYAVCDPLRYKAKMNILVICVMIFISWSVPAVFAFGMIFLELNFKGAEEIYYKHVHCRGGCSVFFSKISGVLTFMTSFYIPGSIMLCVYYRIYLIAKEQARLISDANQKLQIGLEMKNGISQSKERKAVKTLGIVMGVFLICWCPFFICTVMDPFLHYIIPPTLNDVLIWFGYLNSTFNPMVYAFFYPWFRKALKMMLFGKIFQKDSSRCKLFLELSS
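Test system – hTAAR1-expressing CHO RD-HGA16 cells, Gα16-coupled · Reagent – β-PEA at EC80 concentration, post-compound challenge · Compound dosing – 3 µM, single point · Timing – 140 s kinetic read after compound, 140 s after agonist · Detection – Fluo-8 intracellular calcium dye fluorescence, real-time kinetic reads · Control set – DMSO and EC80 PEA controls · Repeats – n of 1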
OX1R antag-1 = human HCRTR1 antagonism. O43613. AID 434989. 330,000 tested, 0.43% active. CHO/OX1R cells, Fluo-8 calcium fluorescence, orexin A. inhibition, % at 5 µM;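 active means inhibition above its plate's threshold, mean inhibition of all tested compounds on the plate plus 3 SD, cut at about 37% in these data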;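 further: 0% = orexin A challenge wells and 100% = SB-334867-A antagonist wells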
OX1R antag-2 = antagonists of human orexin 1 receptor (OX1R). 330,000 tested, 1.8% active. O43613. OX1R-expressing cells, FRET antagonist read-out. inhibition, % at 6.6 µM; in the data active means inhibition mostly above about 38%, no sharp cut-off; inactive means mostly below about 40%;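 further: 0% = agonist challenge alone and 100% = reference antagonist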
TAAR1 agonist = agonists of human TAAR1; Q96RJ0; CHO RD-HGA16 TAAR1, Fluo-8 calcium fluorescence; vehicle wells 0%, saturating PEA agonist 100%; activation, % at 3 µM; 360,000 tested, 0.99% active; AID 624467;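 active means activation above the mean activation of all test compounds in the run plus 3 SD, cut at about 38% in these data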
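Signal – calcium-sensitive Fluo-8 signal, excitation 470-495, emission 515-575 nm · System – RD-HGA16 (CHO) cells co-expressing Gα16 and hTAAR1 · Incubation – 17-24 h seeding, 75 min 37 °C dye, 30 min RT · Compound dosing – 3 µM single concentration · Repeats – no replicates (n 1)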
CHO parental Ca = signal in parental CHO cells, OX1R antagonist counter-screen; inhibition, % at 5.6 µM; parental CHO-K1, ATP-induced calcium, Fluo-8 fluorescence; AID 463079; 330,000 tested, 0.63% active;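 active means inhibition above that plate's mean sample inhibition plus 3 SD, cut at about 26% in these data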;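 further: 0% = ATP-challenged DMSO wells and 100% = DMSO wells without ATP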
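Material: Parental CHO cells | Reagent: ATP | Compound dosing: Single nominal dose of 5.6 µM per compound | Detection: Intracellular calcium via Fluo-8 no-wash fluorescent dye | Read-out: % inhibition of ATP-induced calcium mobilization | Benchmarks: Low control ATP plus DMSO, high control DMSO only | Replicates: Singlicate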
GPR7 antag cf = human GPR7 antagonism, confirmation assay. shares compounds with GPR7 antag. GPR7-expressing cells, calcium fluorescence antagonist mode. inhibition, % at 4.4 µM. 2,400 tested, 52% active; in the data active means inhibition above about 24%;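 further: stimulated with the GPR7 agonist NPW; 0% = agonist plus vehicle and 100% = vehicle alone without agonist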
MCHR1 antagonist = MCHR1 (human) antagonism in GPR7 counter-screen. shares compounds with GPR7 antag. MCHR1-expressing cells, fluorescence antagonist assay. inhibition, % at 4.4 µM. 2,400 tested, 62% active; in the data active means inhibition above about 22%;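 further: 0% = vehicle with agonist and 100% = vehicle without agonist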
Active calls of the source: *; . = no result given. Only some compounds are listed: those with a hit (about 4.5% of all), similar ones and a draw of the others.

SMILES | GPR7 antag | TAAR1 antagonist | OX1R antag-1 | OX1R antag-2 | TAAR1 agonist | CHO parental Ca | GPR7 antag cf | MCHR1 antagonist
Cc1ccc(S(=O)(=O)C[C@@H]2OC[C@H](C(C)C)N2S(=O)(=O)c2ccc(C)cc2)cc1 | . | -23 | . | . | -1 | . | . | .
COc1ccc([N+](=O)[O-])cc1NS(=O)(=O)c1ccc(C)cc1 | -5 | 3 | -9 | 9 | 2 | 0 | . | .
CSc1ccccc1C(=O)N(C)C(c1ccccc1)c1ccccc1 | 22* | 11 | 10 | 18 | -3 | -10 | 15 | 61*
CNC(=O)C1C2C=CC3(O2)C1C(=O)N(C1CC1)C3C(=O)NCc1ccc(OC)cc1 (configuration not stated) | 25* | 10 | -10 | 23 | 4 | 2 | -3 | -3
COc1cccc(CC2(CO)CCCN(Cc3c(C)cc(C)cc3-n3cccn3)C2)c1 (configuration not stated) | . | 6 | -34 | 8 | 1 | -13 | . | 9
CCOC(=O)[C@@H]1CSCCS(=O)(=O)N1C(=O)[C@H](Cc1ccccc1)NC(=O)OC(C)(C)C | . | 7 | . | . | 1 | . | . | .
C[C@H]1CC[C@H]2C(=O)N3[C@H](c4ccccc4Br)[C@@H](C)CC[C@H]3C(=O)N2[C@@H]1c1ccccc1Br | 29* | . | 39 | 75* | . | 23 | 57* | 59*
CCCCN(CCCC)CC(O)CN(c1cc([N+](=O)[O-])ccc1OC)S(=O)(=O)c1ccccc1 (configuration not stated) | 36* | -14 | -26 | 16 | 2 | -25 | 41* | 34*
CCN(CC)S(=O)(=O)c1ccc(NC(=O)c2ccc(N(C)S(C)(=O)=O)cc2)cc1 | 32* | -4 | -6 | 17 | 14 | -13 | 44* | 58*
CC(C)NC(=O)Nc1nnc([C@@H]2C[C@H](O)[C@@H](CO)O2)s1 | . | -13 | . | . | 1 | . | . | .
Cc1ccc(NC(=O)c2nc(C)n(-c3ccc([N+](=O)[O-])cc3)n2)cc1 | -1 | . | -14 | 26 | . | -9 | . | .
CCCC(C)C(=O)Nc1ncc(S(=O)(=O)c2ccc([N+](=O)[O-])cc2)s1 (configuration not stated) | 65* | 62* | 28 | 12 | 89* | 30 | 70* | 87*
CN(C)CCCN(C(=O)c1ccc(S(=O)(=O)N(C)C2CCCCC2)cc1)c1nc2ccc(Br)cc2s1 | 22* | 28 | -5 | 13 | 32 | 4 | 50* | 55*
CCOC(=O)N1CCN(C(=O)c2ccc(CSc3ccc(Cl)cc3)cc2)CC1 | 25* | 23 | . | . | 3 | . | 22 | 49*
COc1cc2c(cc1NC(=O)CN1C(=O)NC3(CCc4ccccc43)C1=O)oc1ccccc12 (configuration not stated) | 33* | 50* | 7 | 28 | 8 | 19 | 59* | 57*
O=C(/C=C(\Nc1ccc(F)cc1)c1ccccc1)c1ccccc1 | . | 19 | . | . | -1 | . | . | .
O=C(CN(C(=O)c1csnn1)c1cccc(Cl)c1)NC1CCCCC1 | 2 | 0 | -12 | 27 | 3 | 0 | . | .
CCS(=O)(=O)c1ncc(Cl)c(C(=O)Nc2ccc(S(=O)(=O)N(C)c3ccccc3)cc2)n1 | 61* | 56* | 51* | 46* | 6 | 52* | 96* | 98*
Nc1nc2ccccc2n1CCN1CCCC1 | 33* | . | -15 | 24 | . | -5 | -8 | 2
COc1cc(OC)c(CN2CCN(c3ccc(F)cc3)CC2)cc1Br | 22* | 11 | -14 | 9 | 0 | -9 | 17 | 18
CSc1ccccc1C(=O)C1CCCN(C(=O)c2cccc(Cn3cccn3)c2)C1 (configuration not stated) | . | -15 | . | . | 1 | . | . | .
CSCCC(NC(=O)OCc1ccccc1)C(=O)NC(Cc1c[nH]c2ccccc12)C(=O)O (configuration not stated) | . | -28 | . | . | 1 | . | . | .
NCc1csc(Nc2ccc(C(=O)c3ccccc3)cc2)n1 | . | 7 | . | . | 7 | . | . | .
CC(C)[C@H](NC(=O)c1ccco1)C(=O)OCc1cc(=O)n2c(n1)sc1ccccc12 | -13 | 45 | -26 | 8 | 11 | -14 | . | .
Cc1ccc(OCCCCn2cnc3ccccc32)cc1 | -1 | -27 | 21 | 16 | 4 | 4 | . | .
Fc1ccc(C2N(c3ccccc3)C(=S)N3CCCN23)cc1 (configuration not stated) | -8 | -16 | -13 | 4 | 2 | -9 | . | .

High-throughput results deposited in PubChem BioAssay by The Scripps Research Institute Molecular Screening Center.
